GAA850 FXN act: FXN promoter activators, primary screen, cell-based, luciferase luminescence, HEK293 lucGAA850 | AID 540364, 2011 | activation, % at 6 µM | HEK293 lucGAA850 FXN promoter luciferase reporter, 24 h; percent of 10 µM SAHA response | 360,000 compounds, 0.56% hits;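 active = activation above the average of all compounds screened plus 3 SD, cutoff fixed separately per campaign, cut at about 7.5% in these data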;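 note: 0% = DMSO wells and 100% = 10 µM SAHA wells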
SR-BI uptake up: activators of SR-BI mediated DiI-HDL uptake, primary screen, ldlA[mSR-BI] CHO cells, DiI fluorescence; 3 h; 100 = double the neutral-control signal; activation, % at 12.5 µM; 320,000 compounds, 0.096% hits; AID 504775, 2011;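 active = mean replicate activation of at least 60% and every replicate at or above 60%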;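 note: 0% = median plate neutral-control signal and 100% = twice that signal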
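material = CHO ldlA[mSR-BI] cells | medium = Ham's F12 with 0.5% BSA, HEPES 25 mM, pH 7.4 | reagent = fluorescent DiI-HDL, 10 µg/mL final | compound dosing = single-point compound dose | incubation = 3 h, 37 °C | measured by = bottom-read fluorescence, 550/595 nm | measure = HDL uptake via cellular fluorescence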
JMJD2C inh: inhibitors of GASC-1 histone demethylase, primary screen, biochemical, fluorescence, DELFIA europium. Lysine-specific demethylase 4C (Homo sapiens), Q9H3R0. GST-JMJD2C(1-420) H3K9me3 demethylation. inhibition, % at 2.35 µM. 330,000 compounds, 0.069% hits;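 active = more than half of a compound's replicate wells show inhibition beyond 50%, single wells judged on their own value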;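 note: signal counts dimethyl H3K9 product captured on neutravidin plate; 0% = median of DMSO wells and 100% = 0.3 times that DMSO median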
AHR act: AHR activators, primary screen, cell-based, luminescence, luciferase reporter, human | Aryl hydrocarbon receptor (Homo sapiens), P35869 | AHR-responsive luciferase reporter cells | activation, % at 5 µM | 320,000 compounds, 2.5% hits; in the data active = activation above about 47%;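 note: 0% = vehicle wells and 100% = reference agonist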
SR-BI DiI inh: inhibitors of SR-BI mediated HDL lipid uptake, primary screen, ldlA[mSR-BI] cells, fluorescence, single point; Scavenger receptor class B member 1 (Mus musculus), Q61009; ldlA[mSR-BI] CHO cells, DiI-HDL uptake fluorescence, 3 h; inhibition, % at 12.5 µM; 320,000 compounds, 0.96% hits;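 active = mean replicate inhibition of at least 70% and a set share of replicates each scoring 70 or more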;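 note: 0% = median of neutral control wells and 100% = median of positive control wells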
* marks the source's active call; other numbers are inactive results; ? = inconclusive; nt = not tested or not shown. Sampled rows, rich in hits. Any-hit rate of the full collection: about 3.7%.

SMILES	GAA850 FXN act	SR-BI uptake up	JMJD2C inh	AHR act	SR-BI DiI inh
O=C(CSc1nnc(CNC(=O)c2cccc(C(F)(F)F)c2)o1)NC1CCCCC1	1	17	2	-3	-17
CCN1/C(=C/c2ccc3cc(C)cc(C)c3[n+]2CC)Sc2cc(C)ccc21	-9	-68	nt	nt	68
CCS(=O)(=O)c1nc(S(=O)(=O)c2ccc(C)cc2)c(N2CC(C)OC(C)C2)s1 (stereo not drawn)	0	4	2	-1	-4
CCn1c(SCC(=O)c2ccc3c(c2)Cc2ccccc2-3)nnc1-c1ccc(N)cc1	-1	-77	-12	0	77*
CCOCCCNC(=O)C1c2ccccc2C(=O)N2CCc3ccccc3C12 (stereo not drawn)	0	17	8	76*	-17
Cn1ncc(Cl)c1C(=O)NCc1ccc2c(c1)OCO2	-3	9	4	49*	-9
CC1(C)CC[C@]2(C(=O)O)CC[C@]3(CO)C(=CCC4[C@@]5(C)C[C@H](O)[C@H](O)[C@@](C)(C(=O)O)C5CC[C@]43C)[C@@H]2C1 (stereo partly drawn)	-2	16	10	-1	-16
Cc1ccc(S(=O)(=O)NC[C@H]2O[C@@H](n3ccc(N)nc3=O)[C@H](O)[C@@H]2O)s1	1	nt	nt	nt	nt
COc1ccccc1NC(=O)c1cc(-c2ccc(C)o2)nc2ccccc12	0	nt	-6	72*	nt
Cc1sc2nc(C(C)C)nc(SCC(=O)NC3CC3)c2c1C	-2	nt	?	15	nt
CCOC(=O)c1cnc(-c2ccccc2)nc1N1CCOCC1	2	-57	-5	48*	57
Nc1ccc(C#Cc2c(-c3ccsc3)oc3ccc(N4CCOCC4)cc23)cc1	6	-45	8	70*	45
COc1ccc(-c2nc3ccc(C(=O)NCC(OC)OC)cc3nc2-c2ccc(OC)cc2)cc1	3	-51	6	1	51
COCc1cc(C)nc2sc(C(=O)OC)c(N)c12	2	-4	-2	5	4
CC(C)(C)c1ccc(N2C(=O)Cc3c2nc(N)c(C#N)c3N)cc1	2	10	-2	76*	-10
CC1=NN(c2ccccc2)C(=O)/C1=C\c1cc(C)n(C)c1C	2	-11	-7	54*	11
Cc1sc2nc(CSCC(=O)Nc3ccccc3C#N)[nH]c(=O)c2c1C	-1	25	6	70*	-25
COc1cccc(-c2nc(CS(=O)(=O)CC(=O)N3CCc4ccccc43)c(C)o2)c1	1	-12	-9	8	12
COc1cc(/C=N/NC(=O)c2ccc(COc3ccccc3Cl)o2)cc(Br)c1O	2	8	-9	40	-8
C=CCNC(=S)NC(=O)c1oc2ccccc2c1C	6	9	2	66*	-9
COc1ccc(/C=C(/C#N)C(=O)Nc2ccc(C)cc2C)cc1C(=O)O	0	66*	0	0	-66
CS(=O)(=O)N1CCN(c2ccccc2NC(=O)c2ccc3ccccc3c2)CC1	1	nt	-3	39	nt
O=C(O)c1cc(N=Nc2c(O)ccc3ccccc23)cc(C(=O)O)c1	1	-3	nt	nt	3
CCOc1ccc(S(=O)(=O)NCCC(=O)Nc2nnc(C)s2)cc1	2	nt	-8	2	nt
CC(C)(C)[C@H]1C=C(C(=O)NCc2ccccc2)O[C@@H](OCCCCO)C1	2	-2	6	-1	2
Cc1ccc2nc(SCC(=O)c3cc(C)n(C)c3C)[nH]c2c1	0	-18	-3	52*	18
COc1cccc(C(=O)O/N=C(\N)CS(=O)(=O)c2ccccc2)c1	2	21	2	8	-21
Cn1c(C(C)(O)C(O)c2ccccc2)nc2ccccc21 (stereo not drawn)	nt	nt	-7	17	nt
O=C(CN1CCN(c2ccc(O)cc2)CC1)NCC(=O)Nc1ccc(F)c(F)c1F	1	-17	-2	-1	17
O=C1CSC(=Nc2ccccc2Cl)N1	-1	-6	7	1	6
